PMC10351452 (Autophagy, 2023)

Tests used:
[1] = tested on: BCL2L1(BCL-XL)-BAX interaction; test: PCA lysate mixing protocol BCL2L1-L1 + BAX-L2; type: biochemical; settings: 1 µM ABT-737 incubated with BCL2L1-L1 lysate 1 h prior to BAX-L2 lysate
PANC1 cells = test: Cell viability; type: cell-based, human; settings: CQ 10 µM, day 4; stated as similar to compound 189
[2] = tested on: NCI-H460 human lung cancer cells; test: Cell viability; type: cell-based; settings: CQ 10 µM, 4 days
NCI-H1299 cells = test: Cell viability; type: cell-based, human; settings: CQ, 4 days
Outline: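 HEC-1A (DMEM/F12) and NCI-H1299 (RPMI) cells, media with 10% FBS, plated at 2000 cells/well and treated next day with test compound 10 µM. CQ 10 µM was used in HEC-1 cells. CellTiter-Glo luminescence read after 4 days and expressed as growth relative to DMSO. Mean ± SD; n = 11 for HEC-1A, n = 6 for NCI-H1299. One-way ANOVA with Tukey.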

[3] = tested on: autophagosomes and autolysosomes in RFP-GFP-LC3B PANC1 cells; test: Autophagy flux assay in RFP-GFP-LC3B PANC1 stable cells; type: cell-based, human; settings: RFP-GFP-LC3B PANC1, CQ 10 µM, 24 h
Outline: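 PANC1 cells transfected with an RFP-GFP-LC3B vector and kept two weeks under puromycin to give a stable polyclonal line. Plated on coverslips at 3X105 cells/well and treated next day, with CQ 10 µM as a comparator. After 24 h: DAPI stain, 4% paraformaldehyde fixation, confocal imaging. Autophagosomes RFP+GFP+; autolysosomes counted as red minus green dots per cell. Normalised to DMSO, mean ± SD, n = 3 biological repeats, two-way ANOVA/Sidak.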

Compound	luminescence in BCL2L1-L1/BAX-L2 PCA [1]	reduction of growth of PANC1 cells (PANC1 cells) [%]	effect on growth of NCI-H460 cells [2]	response of NCI-H1299 cells (viability) (NCI-H1299 cells)	number of autophagosomes and autolysosomes per cell [3]
CN(C)CC[C@H](CSc1ccccc1)Nc1ccc(S(=O)(=O)NC(=O)c2ccc(N3CCN(Cc4ccccc4-c4ccc(Cl)cc4)CC3)cc2)cc1[N+](=O)[O-] [ABT-737]	significant decrease in luminescence				
CCN(CC)CCCC(C)Nc1ccnc2cc(Cl)ccc12 (centres unmarked) [CQ, chloroquine]		> 50	no effect	did not respond	shift toward increased number of autophagosomes at the expense of autolysosomes
